Experimental data: ChEMBL document CHEMBL5705890, “Antitumor activity of an allosteric inhibitor of centromere-associated protein-E” (Proc Natl Acad Sci U S A, 2010)

Tests used:
CRO-AP2 = test: Anticancer activity against human CRO-AP2 cells assessed as cell doubling measured for 72 hrs by DAPI staining based analysis; assay type: functional
NCI-H1299 = test: Anticancer activity against human NCI-H1299 cells assessed as cell growth inhibition measured after 72 hrs by DAPI staining based analysis; assay type: functional
NCI-H661 = test: Anticancer activity against human NCI-H661 cells assessed as cell doubling measured for 72 hrs by DAPI staining based analysis; assay type: functional
MX1 [1] = test: Anticancer activity against human MX1 cells assessed as cell doubling measured for 72 hrs by DAPI staining based analysis; assay type: functional
CAKI-2 = test: Anticancer activity against human CAKI-2 cells assessed as cell growth inhibition measured after 72 hrs by DAPI staining based analysis; assay type: functional
Procedure, shortened: (§1)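 Cells were seeded, and DNA content at 24 h after seeding (T0) was read by imaging of fixed, DAPI-stained cells. Cells were then exposed to a range of drug concentrations for a further 72 h (T72) and DNA content was read again. T72 values were normalized to T0, and GI50 was taken from curve fits as the concentration giving 50% growth inhibition relative to T0 and Ymax.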

EFM-19 = test: Anticancer activity against human EFM-19 cells assessed as cell doubling measured for 72 hrs by DAPI staining based analysis; assay type: functional
MDA-MB-231 = test: Antitumor activity against human MDA-MB-231 cells in xenograft model assessed as tumor growth delay at 125 mg/kg relative to control; assay type: functional
CESS = test: Anticancer activity against human CESS cells assessed as cell doubling measured for 72 hrs by DAPI staining based analysis; assay type: functional
BV-173 = test: Anticancer activity against human BV-173 cells assessed as cell growth inhibition measured after 72 hrs by DAPI staining based analysis; assay type: functional; procedure, shortened: as §1
SK-UT-1 = test: Anticancer activity against human SK-UT-1 cells assessed as cell doubling measured for 72 hrs by DAPI staining based analysis; assay type: functional
SW837 = test: Anticancer activity against human SW837 cells assessed as cell growth inhibition measured after 72 hrs by DAPI staining based analysis; assay type: functional
U-251 = test: Anticancer activity against human U-251 cells assessed as cell doubling measured for 72 hrs by DAPI staining based analysis; assay type: functional
MDA-MB-453 = test: Anticancer activity against human MDA-MB-453 cells assessed as cell doubling measured for 72 hrs by DAPI staining based analysis; assay type: functional
NCI-H520 = test: Anticancer activity against human NCI-H520 cells assessed as cell growth inhibition measured after 72 hrs by DAPI staining based analysis; assay type: functional
OVCAR-8 = test: Anticancer activity against human OVCAR-8 cells assessed as cell doubling measured for 72 hrs by DAPI staining based analysis; assay type: functional
[2] = target: Centromere-associated protein E (Homo sapiens, UniProt Q02224); test: Inhibition of ATPase activity of C-terminal 6-his-tagged CENP-E (2 to 340 residues)(unknown origin) expressed in Escherichia coli BL21(DE3) in presence of ATP
SNU-449 = test: Anticancer activity against human SNU-449 cells assessed as cell doubling measured for 72 hrs by DAPI staining based analysis; assay type: functional
MDA-MB-435 = test: Anticancer activity against human MDA-MB-435 cells assessed as cell doubling measured for 72 hrs by DAPI staining based analysis; assay type: functional
SJRH30 = test: Anticancer activity against human SJRH30 cells assessed as cell doubling measured for 72 hrs by DAPI staining based analysis; assay type: functional
SW48 [3] = test: Anticancer activity against human SW48 cells assessed as cell doubling measured for 72 hrs by DAPI staining based analysis; assay type: functional
NCI-H460 = test: Anticancer activity against human NCI-H460 cells assessed as cell growth inhibition measured after 72 hrs by DAPI staining based analysis; assay type: functional
SK-NEP-1 = test: Anticancer activity against human SK-NEP-1 cells assessed as cell growth inhibition measured after 72 hrs by DAPI staining based analysis; assay type: functional
MIA PaCa-2 = test: Anticancer activity against human MIA PaCa-2 cells assessed as cell doubling measured for 72 hrs by DAPI staining based analysis; assay type: functional
5637 = test: Anticancer activity against human 5637 cells assessed as cell doubling measured for 72 hrs by DAPI staining based analysis; assay type: functional
WiDr = test: Anticancer activity against human WiDr cells assessed as cell growth inhibition measured after 72 hrs by DAPI staining based analysis; assay type: functional
SW-620 = test: Anticancer activity against human SW620 cells assessed as cell growth inhibition measured after 72 hrs by DAPI staining based analysis; assay type: functional
CHL-1 = test: Anticancer activity against human CHL-1 cells assessed as cell growth inhibition measured after 72 hrs by DAPI staining based analysis; assay type: functional; procedure, shortened: as §1
MX1 [4] = test: Antitumor activity against human MX1 cells in xenograft model assessed as difference between median time to endpoint time of treated versus control group at 62.5 mg/kg; assay type: functional
HCC1143 = test: Anticancer activity against human HCC1143 cells assessed as cell doubling measured for 72 hrs by DAPI staining based analysis; assay type: functional
[5] = Anticancer activity against human SCC-13 cells assessed as cell doubling measured for 72 hrs by DAPI staining based analysis; assay type: functional
[6] = Anticancer activity against human BC-2 cells assessed as cell doubling measured for 72 hrs by DAPI staining based analysis; assay type: functional
SW48 [7] = test: Anticancer activity against human SW48 cells assessed as cell growth inhibition measured after 72 hrs by DAPI staining based analysis; assay type: functional
A204 = test: Anticancer activity against human A204 cells assessed as cell growth inhibition measured after 72 hrs by DAPI staining based analysis; assay type: functional
Procedure, shortened: (§2)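 Cells were seeded and, after 24 h, DNA content was read as T0. Cells were then exposed to varying drug concentrations for a further 72 h (T72). Fixed cells were DAPI-stained and DNA content measured by automated imaging. T72 values were normalized to T0. GI50 is the concentration giving 50% growth inhibition between T0 and Ymax, obtained by curve fitting.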

AN3-CA = test: Anticancer activity against human AN3-CA cells assessed as cell growth inhibition measured after 72 hrs by DAPI staining based analysis; assay type: functional; procedure, shortened: as §2
IGROV-1 = test: Anticancer activity against human IGROV-1 cells assessed as cell growth inhibition measured after 72 hrs by DAPI staining based analysis; assay type: functional
[8] = Anticancer activity against human KPL-1 cells assessed as cell doubling measured for 72 hrs by DAPI staining based analysis; assay type: functional
G-402 = test: Anticancer activity against human G-402 cells assessed as cell doubling measured for 72 hrs by DAPI staining based analysis; assay type: functional
SW948 = test: Anticancer activity against human SW948 cells assessed as cell growth inhibition measured after 72 hrs by DAPI staining based analysis; assay type: functional
SK-OV-3 = test: Antitumor activity against human SK-OV-3 cells in xenograft model assessed as difference between median time to endpoint time of treated versus control group at 125 mg/kg; assay type: functional
HT-1376 = test: Anticancer activity against human HT-1376 cells assessed as cell doubling measured for 72 hrs by DAPI staining based analysis; assay type: functional
SK-N-AS = test: Anticancer activity against human SK-N-AS cells assessed as cell growth inhibition measured after 72 hrs by DAPI staining based analysis; assay type: functional

Sequence of Centromere-associated protein E (Q02224 whole entry, the tested form may be a part): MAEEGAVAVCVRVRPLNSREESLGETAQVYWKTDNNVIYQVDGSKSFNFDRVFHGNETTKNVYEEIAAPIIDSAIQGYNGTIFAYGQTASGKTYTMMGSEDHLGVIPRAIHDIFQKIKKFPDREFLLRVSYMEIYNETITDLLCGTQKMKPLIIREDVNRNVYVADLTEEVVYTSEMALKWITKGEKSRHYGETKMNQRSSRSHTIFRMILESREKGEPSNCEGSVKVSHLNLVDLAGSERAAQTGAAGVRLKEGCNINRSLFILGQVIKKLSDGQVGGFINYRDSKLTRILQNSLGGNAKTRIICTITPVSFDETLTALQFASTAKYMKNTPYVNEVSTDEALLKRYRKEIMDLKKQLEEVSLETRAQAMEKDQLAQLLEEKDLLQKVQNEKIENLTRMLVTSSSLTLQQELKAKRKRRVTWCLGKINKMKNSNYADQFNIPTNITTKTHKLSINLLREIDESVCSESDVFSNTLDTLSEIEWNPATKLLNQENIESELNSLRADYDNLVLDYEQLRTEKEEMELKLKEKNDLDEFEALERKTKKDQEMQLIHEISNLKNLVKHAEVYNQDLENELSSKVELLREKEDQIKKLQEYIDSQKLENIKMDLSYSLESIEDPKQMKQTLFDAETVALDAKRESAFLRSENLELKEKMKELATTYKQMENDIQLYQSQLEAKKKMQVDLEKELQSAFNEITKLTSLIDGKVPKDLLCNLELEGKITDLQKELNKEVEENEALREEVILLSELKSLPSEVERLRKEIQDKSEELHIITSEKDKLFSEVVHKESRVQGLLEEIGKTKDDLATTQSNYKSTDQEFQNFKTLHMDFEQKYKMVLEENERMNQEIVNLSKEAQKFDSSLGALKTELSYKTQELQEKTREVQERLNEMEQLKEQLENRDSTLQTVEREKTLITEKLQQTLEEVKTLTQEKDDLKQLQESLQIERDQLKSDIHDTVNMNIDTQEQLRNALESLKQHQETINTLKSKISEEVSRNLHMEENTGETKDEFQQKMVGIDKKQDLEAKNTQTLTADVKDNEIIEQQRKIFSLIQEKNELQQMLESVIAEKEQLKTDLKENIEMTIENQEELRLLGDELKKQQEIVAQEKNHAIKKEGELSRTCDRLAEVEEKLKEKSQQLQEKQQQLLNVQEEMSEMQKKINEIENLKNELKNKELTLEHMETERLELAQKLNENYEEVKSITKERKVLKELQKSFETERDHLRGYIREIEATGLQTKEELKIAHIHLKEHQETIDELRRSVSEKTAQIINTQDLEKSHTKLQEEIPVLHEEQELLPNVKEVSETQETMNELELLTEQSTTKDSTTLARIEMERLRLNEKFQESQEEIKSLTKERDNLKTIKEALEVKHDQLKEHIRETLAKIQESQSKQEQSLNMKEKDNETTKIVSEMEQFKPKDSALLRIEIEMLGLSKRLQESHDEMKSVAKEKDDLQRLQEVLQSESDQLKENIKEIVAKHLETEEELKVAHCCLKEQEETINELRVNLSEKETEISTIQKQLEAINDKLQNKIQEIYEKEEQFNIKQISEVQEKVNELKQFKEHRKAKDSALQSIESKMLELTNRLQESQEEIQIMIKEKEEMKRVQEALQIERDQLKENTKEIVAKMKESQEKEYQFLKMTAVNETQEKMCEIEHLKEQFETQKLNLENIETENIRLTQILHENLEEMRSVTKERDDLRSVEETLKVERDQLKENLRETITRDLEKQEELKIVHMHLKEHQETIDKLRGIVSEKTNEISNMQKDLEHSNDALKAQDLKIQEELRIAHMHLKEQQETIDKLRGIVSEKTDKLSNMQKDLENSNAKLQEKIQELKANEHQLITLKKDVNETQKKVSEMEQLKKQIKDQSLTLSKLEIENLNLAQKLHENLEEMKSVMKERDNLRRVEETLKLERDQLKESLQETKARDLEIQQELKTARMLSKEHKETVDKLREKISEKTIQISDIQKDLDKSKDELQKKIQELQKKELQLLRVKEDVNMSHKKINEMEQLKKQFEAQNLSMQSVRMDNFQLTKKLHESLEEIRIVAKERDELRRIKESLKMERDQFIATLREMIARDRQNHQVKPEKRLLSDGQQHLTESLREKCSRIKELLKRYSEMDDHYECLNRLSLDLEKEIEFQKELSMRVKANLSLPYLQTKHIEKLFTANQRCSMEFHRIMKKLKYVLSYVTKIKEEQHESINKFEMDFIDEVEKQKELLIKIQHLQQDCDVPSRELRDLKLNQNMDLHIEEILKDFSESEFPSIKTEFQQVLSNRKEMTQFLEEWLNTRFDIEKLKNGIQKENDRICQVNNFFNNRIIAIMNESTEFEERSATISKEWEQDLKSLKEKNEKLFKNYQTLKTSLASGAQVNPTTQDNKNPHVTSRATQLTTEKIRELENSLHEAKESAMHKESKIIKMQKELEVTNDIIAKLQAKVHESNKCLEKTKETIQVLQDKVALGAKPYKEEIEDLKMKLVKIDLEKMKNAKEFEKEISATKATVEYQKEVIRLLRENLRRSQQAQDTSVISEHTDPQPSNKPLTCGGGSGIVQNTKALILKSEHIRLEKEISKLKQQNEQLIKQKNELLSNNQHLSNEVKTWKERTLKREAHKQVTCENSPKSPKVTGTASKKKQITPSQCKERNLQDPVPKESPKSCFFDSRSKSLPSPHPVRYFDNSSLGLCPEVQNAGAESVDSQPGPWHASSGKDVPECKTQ

GI50 (NCI-H1299): 52 nM | GI50 (SW837): 33 nM | GI50 (NCI-H520): 34 nM | IC50 [2]: 2080 nM | GI50 (NCI-H460): 29 nM | GI50 (SK-NEP-1): 55 nM | GI50 (SW-620): 47 nM | GI50 (SW48 [7]): 25 nM | GI50 (SW948): 98 nM | GI50 (SK-N-AS): 38 nM
SMILES: CC(C)Oc1ccc(C(=O)N[C@H](CNC(=O)CN(C)C)Cc2ccc(-c3cn4cccc([C@H](C)O)c4n3)cc2)cc1Cl [GSK-923295A]
Activity (CRO-AP2): 2.92 | Activity (NCI-H661): 1.56 | Activity (MX1 [1]): 2.99 | GI50 (CAKI-2): 25 nM | Activity (EFM-19): 1.43 | Activity (MDA-MB-231): 99% | Activity (CESS): 1.39 | GI50 (BV-173): 56 nM | Activity (SK-UT-1): 2.88 | Activity (U-251): 3.04 | Activity (MDA-MB-453): 2.26 | Activity (OVCAR-8): 3.26 | Activity (SNU-449): 2.33 | Activity (MDA-MB-435): 2.96 | Activity (SJRH30): 2.12 | Activity (SW48 [3]): 2.44 | Activity (MIA PaCa-2): 3.72 | Activity 5637: 1.43 | GI50 (WiDr): 18 nM | GI50 (CHL-1): 24 nM | Time (MX1 [4]): 1.4 days | Activity (HCC1143): 1.89 | Activity [5]: 3.39 | Activity [6]: 1.94 | GI50 (A204): 18 nM | GI50 (AN3-CA): 23 nM | GI50 (IGROV-1): 31 nM | Activity [8]: 2.47 | Activity (G-402): 1.76 | Time (SK-OV-3): >95 days | Activity (HT-1376): 1.74
